ChEMBL document CHEMBL1124344, “5-Piperazinylalkyl-2(3H)-oxazolones with neuroleptic activity” (J Med Chem, 1989)

Key:
Rattus norvegicus [1] = assay: Activity to evoke catalepsy in rats, by administering perorally at a dose of 100 mg/kg; type: functional; details: route oral, read-out: Inhibition
Procedure, shortened: (§1)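 Rats fasted overnight and given oral doses in arabic gum suspension (10 mL/kg), 1 h before screening or 1 and 5 h before profile testing. Forelegs placed on a horizontal bar 7 cm high, three times at 5-min intervals. Immobility of at least 15 s counts as catalepsy. ED50 is the dose giving catalepsy in 50% of rats, by probit analysis. Parenthetical entries give the maximal dose and percent activity.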

Rattus norvegicus [2] = assay: Antagonistic activity against apomorphine-induced stereotypy in rats, by administering perorally at a dose of 100 mg/kg; type: functional; details: route oral
Procedure, shortened: (§2)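 Male rats fasted overnight and given oral doses in arabic gum suspension (10 mL/kg) 1 h, or 1 and 5 h, before challenge. Apomorphine 3 mg/kg iv, with stereotypy observed 20 min later. ED50 is the dose inhibiting stereotypy in 50% of rats, per Janssen's method. Parenthetical entries give the maximal dose and percent activity.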

[3] = Lethal dose in mice (LD50) following i.p. dosing; type: toxicity, organism-based; details: mouse, in vivo, ip
Procedure, shortened: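 Acute toxicity tested in mice by the intraperitoneal route. LD50 is the dose killing 50% of treated mice, computed by Finney probit analysis; values are approximate.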

Mus musculus [4] = assay: Inhibition of spontaneous motor activity in mice, by administering perorally at a dose of 100 mg/kg; type: functional; details: route oral
Procedure, shortened: (§3)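 Mice fasted overnight, then dosed orally with compound (weighed as base) suspended in arabic gum, 10 mL/kg, with vehicle controls; 1 h pretreatment for screening tests, 1 or 5 h for others. Groups of five; locomotor activity counted 10 min in photocell activity cage, at least two groups per dose. ED50 = dose giving 50% inhibition versus controls, by probit analysis.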

Mus musculus [5] = assay: Antagonistic activity against amphetamine-induced Hypermobility in mice, by administering perorally at a dose of 100 mg/kg; type: functional; details: route oral
Procedure, shortened: (§4)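 Male mice in groups of five, fasted overnight, given oral drug in arabic gum suspension (10 mL/kg) 1 or 5 h ahead. Amphetamine 4 mg/kg ip given 30 min after drug. Ten minutes later locomotion is recorded for 15 min in a photocell actophotometer. ED50 is 50% reduction versus control hypermotility, by probit analysis. Parenthetical entries give the maximal dose and percent activity.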

Rattus norvegicus [6] = assay: Antagonistic activity against apomorphine-induced stereotypy in rats, by administering perorally at a dose of 40 mg/kg; type: functional; details: route oral; procedure, shortened: as §2
Mus musculus [7] = assay: Inhibition of spontaneous motor activity in mice, by administering perorally; type: functional; details: po
Procedure, shortened: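 Mice in groups of five were dosed orally with gum arabic suspensions at 10 mL/kg after an overnight fast, with a vehicle control group. Locomotion was counted for 10 min in a photocell activity cage, in at least two groups per dose. ED50, by probit analysis, is the dose giving 50% inhibition against controls.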

Rattus norvegicus [8] = assay: Activity to evoke catalepsy in rats, by administering perorally at a dose of 40 mg/kg; type: functional; details: route oral; procedure, shortened: as §1
Mus musculus [9] = assay: Antagonistic activity against amphetamine-induced Hypermobility in mice, by administering perorally at a dose of 10 mg/kg; type: functional; details: route oral; procedure, shortened: as §4
Mus musculus [10] = assay: Inhibition of amphetamine-induced hypermobility in mice following p.o. administration.; type: functional; details: po
Procedure, shortened: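 Compounds were given orally to male mice (gum arabic suspension, 10 mL/kg, fasted) in groups of five. Amphetamine 4 mg/kg ip followed 30 min later. After another 10 min, motility was recorded for 15 min with a photocell actophotometer. ED50, by probit analysis, is the dose giving 50% reduction against controls.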

Rattus norvegicus [11] = assay: Activity to evoke catalepsy in rats, by administering perorally; type: functional; details: po; procedure, shortened: as §1
Rattus norvegicus [12] = assay: Antagonistic activity against apomorphine-induced stereotypy in rats, by administering perorally at a dose of 50 mg/kg; type: functional; details: route oral; procedure, shortened: as §2
Rattus norvegicus [13] = assay: Antagonistic activity against apomorphine-induced stereotypy in rats, by administering perorally at a dose of 200 mg/kg; type: functional; details: route oral; procedure, shortened: as §2
Mus musculus [14] = assay: Inhibition of spontaneous motor activity in mice, by administering perorally at a dose of 20 mg/kg; type: functional; details: route oral; procedure, shortened: as §3
Rattus norvegicus [15] = assay: Activity to evoke catalepsy in rats, by administering perorally at a dose of 20 mg/kg; type: functional; details: route oral, read-out: Inhibition; procedure, shortened: as §1
Rattus norvegicus [16] = assay: Antagonistic activity against apomorphine-induced stereotypy in rats, by administering perorally at a dose of 20 mg/kg; type: functional; details: route oral; procedure, shortened: as §2
Mus musculus [17] = assay: Antagonistic activity against amphetamine-induced Hypermobility in mice, by administering perorally at a dose of 20 mg/kg; type: functional; details: route oral; procedure, shortened: as §4
Rattus norvegicus [18] = assay: Antagonistic activity against apomorphine-induced stereotypy in rats, by administering perorally; type: functional; details: po; procedure, shortened: as §2
Rattus norvegicus [19] = assay: Antagonistic activity against apomorphine-induced stereotypy in rats, by administering perorally at a dose of 150 mg/kg; type: functional; details: route oral; procedure, shortened: as §2
Rattus norvegicus [20] = assay: Activity to evoke catalepsy in rats, by administering perorally at a dose of 150 mg/kg; type: functional; details: route oral; procedure, shortened: as §1
Rattus norvegicus [21] = assay: Activity to evoke catalepsy in rats, by administering perorally at a dose of 70 mg/kg; type: functional; details: route oral; procedure, shortened: as §1

| Structure (SMILES) | percent of rats showing catalepsy at 100 mg/kg (Rattus norvegicus [1]) [%] | inhibition in vivo at 100 mg/kg (Rattus norvegicus [2]) [%] | LD50 [3] [mg/kg] | inhibition in vivo at 100 mg/kg (Mus musculus [5]) [%] | ED50 (Mus musculus [7]) [mg/kg] | ED50 (Mus musculus [10]) [mg/kg] | also measured |
| --- | --- | --- | --- | --- | --- | --- | --- |
| Oc1nc(-c2ccc(F)cc2)c(CCN2CCN(c3ccc(Cl)c(Cl)c3)CC2)o1 | 0 | 0 | 1000 | 62 | – | – | inhibition in vivo at 100 mg/kg (Mus musculus [4]): 21% |
| Oc1nc(-c2ccc(F)cc2)c(CCCN2CCN(c3ccccc3)CC2)o1 | – | – | 170 | – | 8 | – | inhibition in vivo at 40 mg/kg (Rattus norvegicus [6]): 0%; inhibition in vivo at 40 mg/kg (Rattus norvegicus [8]): 0%; inhibition in vivo at 10 mg/kg (Mus musculus [9]): 69% |
| Oc1nc(-c2ccc(Cl)cc2)c(CCN2CCN(c3ccccn3)CC2)o1 | – | – | 375 | – | 14.1 | 14.3 | ED50 (Rattus norvegicus [11]): 47 mg/kg; inhibition in vivo at 50 mg/kg (Rattus norvegicus [12]): 0% |
| Oc1nc(-c2ccc(F)cc2)c(CCN2CCN(c3ccccn3)CC2)o1 | 0 | – | > 1000 | 0 | 38 | – | inhibition in vivo at 200 mg/kg (Rattus norvegicus [13]): 30% |
| Oc1nc(-c2ccc(F)cc2)c(CCN2CCN(c3ccc(Cl)cc3)CC2)o1 | 0 | 0 | > 1000 | 0 | 200 | – | – |
| Oc1nc(-c2ccc(F)cc2)c(CCN2CCN(c3cc(Cl)c(Cl)cc3Cl)CC2)o1 | – | – | 750 | – | – | – | inhibition in vivo at 20 mg/kg (Mus musculus [14]): 0%; percent of rats showing catalepsy at 20 mg/kg (Rattus norvegicus [15]): 0%; inhibition in vivo at 20 mg/kg (Rattus norvegicus [16]): 0%; inhibition in vivo at 20 mg/kg (Mus musculus [17]): 0% |
| Oc1nc(-c2ccc(F)cc2)c(CCN2CCN(c3cc(Cl)c(Cl)c(Cl)c3)CC2)o1 | 0 | 0 | > 1000 | 0 | – | – | inhibition in vivo at 100 mg/kg (Mus musculus [4]): 0% |
| Oc1nc(-c2ccc(F)cc2)c(CCN2CCN(c3ccc(Cl)c(Cl)c3Cl)CC2)o1 | – | – | 750 | – | – | – | inhibition in vivo at 20 mg/kg (Mus musculus [14]): 0%; percent of rats showing catalepsy at 20 mg/kg (Rattus norvegicus [15]): 0%; inhibition in vivo at 20 mg/kg (Rattus norvegicus [16]): 0%; inhibition in vivo at 20 mg/kg (Mus musculus [17]): 0% |
| COc1ccccc1N1CCN(CCc2oc(=O)n(C(C)=O)c2-c2ccc(F)cc2)CC1 | – | – | 190 | – | 4.3 | 3.5 | ED50 (Rattus norvegicus [11]): 30 mg/kg; ED50 (Rattus norvegicus [18]): 14.5 mg/kg |
| Oc1nc(-c2ccc(F)cc2)c(CCN2CCN(c3ccccc3)CC2)o1 | – | – | > 2000 | – | 3.6 | 5.4 | ED50 (Rattus norvegicus [11]): 87 mg/kg; ED50 (Rattus norvegicus [18]): 47.5 mg/kg |
| CC(=O)n1c(-c2ccc(F)cc2)c(CCN2CCN(c3ccccc3)CC2)oc1=O | – | – | 350 | – | 2.7 | 4.7 | ED50 (Rattus norvegicus [11]): 30.5 mg/kg; ED50 (Rattus norvegicus [18]): 44 mg/kg |
| CCCCn1c(-c2ccc(F)cc2)c(CCN2CCN(c3ccccc3)CC2)oc1=O | – | – | 750 | – | 16 | 15.4 | inhibition in vivo at 150 mg/kg (Rattus norvegicus [19]): 40%; inhibition in vivo at 150 mg/kg (Rattus norvegicus [20]): 0% |
| CC(=O)n1c(-c2ccc(F)cc2)c(CCN2CCN(c3cc(Cl)cc(Cl)c3)CC2)oc1=O | 0 | 10 | 1000 | – | 4.5 | 2.7 | – |
| CNC(=O)n1c(-c2ccc(F)cc2)c(CCN2CCN(c3ccccc3)CC2)oc1=O | 0 | – | 750 | – | 16.5 | 9.9 | – |
| CCN(CC)CCn1c(-c2ccc(F)cc2)c(CCN2CCN(c3ccccc3)CC2)oc1=O | – | – | 350 | – | 60 | – | inhibition in vivo at 70 mg/kg (Rattus norvegicus [21]): 0%; ED50 (Rattus norvegicus [18]): 35 mg/kg |
| COc1ccc(N2CCN(CCc3oc(O)nc3-c3ccc(F)cc3)CC2)cc1 | 0 | 0 | > 1000 | 0 | – | – | inhibition in vivo at 100 mg/kg (Mus musculus [4]): 33% |
